Test results taken from ChEMBL document CHEMBL4765445, “Structure-activity relationship study of novel quinazoline-based 1,6-naphthyridinones as MET inhibitors with potent antitumor efficacy” (Eur J Med Chem, 2020).
Values belong to the molecule of their own block, whether it stands above or below them.

How the values were obtained:
[1] = target: Vascular endothelial growth factor receptor 2 (Homo sapiens, UniProt P35968); assay: Inhibition of recombinant VEGFR2 kinase domain (unknown origin)
Summary of the method: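 In vitro kinase assay using purified recombinant VEGFR-2 kinase domain; IC50 determined.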

[2] = target: T1, Hepatocyte growth factor receptor (Homo sapiens, UniProt P08581); assay: Inhibition of recombinant MET kinase domain (unknown origin)
T1 sequence (P08581 whole entry, the tested form may be a part): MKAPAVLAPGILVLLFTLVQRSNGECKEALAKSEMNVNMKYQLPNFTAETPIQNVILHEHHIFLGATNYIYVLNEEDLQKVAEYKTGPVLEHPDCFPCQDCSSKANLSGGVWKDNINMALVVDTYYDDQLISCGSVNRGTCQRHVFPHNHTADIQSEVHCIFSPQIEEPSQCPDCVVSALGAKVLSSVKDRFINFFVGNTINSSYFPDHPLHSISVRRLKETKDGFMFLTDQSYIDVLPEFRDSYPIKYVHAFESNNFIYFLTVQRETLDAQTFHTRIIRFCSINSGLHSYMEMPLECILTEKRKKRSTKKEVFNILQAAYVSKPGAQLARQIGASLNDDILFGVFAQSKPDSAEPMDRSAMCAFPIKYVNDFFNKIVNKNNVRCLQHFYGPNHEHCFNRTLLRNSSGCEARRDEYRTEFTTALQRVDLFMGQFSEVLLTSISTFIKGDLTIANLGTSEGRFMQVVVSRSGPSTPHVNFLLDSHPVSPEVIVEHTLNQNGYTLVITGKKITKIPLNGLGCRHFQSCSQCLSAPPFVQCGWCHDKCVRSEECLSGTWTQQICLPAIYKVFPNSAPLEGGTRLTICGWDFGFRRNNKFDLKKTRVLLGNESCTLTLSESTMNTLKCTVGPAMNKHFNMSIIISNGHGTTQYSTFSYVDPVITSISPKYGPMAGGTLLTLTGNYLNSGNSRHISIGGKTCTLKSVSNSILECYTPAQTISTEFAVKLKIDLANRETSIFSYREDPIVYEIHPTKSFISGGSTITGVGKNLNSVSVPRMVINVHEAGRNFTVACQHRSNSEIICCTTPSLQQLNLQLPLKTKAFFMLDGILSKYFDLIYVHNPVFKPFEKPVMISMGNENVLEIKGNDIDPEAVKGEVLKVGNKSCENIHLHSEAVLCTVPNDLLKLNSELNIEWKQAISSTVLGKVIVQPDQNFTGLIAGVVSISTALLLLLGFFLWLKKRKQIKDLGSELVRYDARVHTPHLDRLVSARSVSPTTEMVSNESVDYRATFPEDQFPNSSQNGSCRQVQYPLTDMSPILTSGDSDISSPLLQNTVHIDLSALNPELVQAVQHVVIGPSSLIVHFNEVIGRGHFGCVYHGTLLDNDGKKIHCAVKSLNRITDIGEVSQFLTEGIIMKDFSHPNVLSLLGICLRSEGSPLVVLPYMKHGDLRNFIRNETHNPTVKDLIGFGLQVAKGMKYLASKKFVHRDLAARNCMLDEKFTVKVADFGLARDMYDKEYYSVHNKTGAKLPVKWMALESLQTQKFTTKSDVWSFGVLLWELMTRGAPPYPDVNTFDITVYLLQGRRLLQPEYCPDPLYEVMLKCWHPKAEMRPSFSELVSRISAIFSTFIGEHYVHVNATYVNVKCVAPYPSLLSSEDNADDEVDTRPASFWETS

[3] = Half life in human liver microsomes; type: ADME, Microsome
[4] = target: T1, Hepatocyte growth factor receptor; assay: Inhibition of MET in human MKN-45 cells assessed as reduction in HGF-mediated autophosphorylation; type: cell-based
[5] = target: Proto-oncogene tyrosine-protein kinase receptor Ret (Homo sapiens, UniProt P07949); assay: Inhibition of RET (unknown origin)
Proto-oncogene tyrosine-protein kinase receptor Ret, sequence (P07949 whole entry): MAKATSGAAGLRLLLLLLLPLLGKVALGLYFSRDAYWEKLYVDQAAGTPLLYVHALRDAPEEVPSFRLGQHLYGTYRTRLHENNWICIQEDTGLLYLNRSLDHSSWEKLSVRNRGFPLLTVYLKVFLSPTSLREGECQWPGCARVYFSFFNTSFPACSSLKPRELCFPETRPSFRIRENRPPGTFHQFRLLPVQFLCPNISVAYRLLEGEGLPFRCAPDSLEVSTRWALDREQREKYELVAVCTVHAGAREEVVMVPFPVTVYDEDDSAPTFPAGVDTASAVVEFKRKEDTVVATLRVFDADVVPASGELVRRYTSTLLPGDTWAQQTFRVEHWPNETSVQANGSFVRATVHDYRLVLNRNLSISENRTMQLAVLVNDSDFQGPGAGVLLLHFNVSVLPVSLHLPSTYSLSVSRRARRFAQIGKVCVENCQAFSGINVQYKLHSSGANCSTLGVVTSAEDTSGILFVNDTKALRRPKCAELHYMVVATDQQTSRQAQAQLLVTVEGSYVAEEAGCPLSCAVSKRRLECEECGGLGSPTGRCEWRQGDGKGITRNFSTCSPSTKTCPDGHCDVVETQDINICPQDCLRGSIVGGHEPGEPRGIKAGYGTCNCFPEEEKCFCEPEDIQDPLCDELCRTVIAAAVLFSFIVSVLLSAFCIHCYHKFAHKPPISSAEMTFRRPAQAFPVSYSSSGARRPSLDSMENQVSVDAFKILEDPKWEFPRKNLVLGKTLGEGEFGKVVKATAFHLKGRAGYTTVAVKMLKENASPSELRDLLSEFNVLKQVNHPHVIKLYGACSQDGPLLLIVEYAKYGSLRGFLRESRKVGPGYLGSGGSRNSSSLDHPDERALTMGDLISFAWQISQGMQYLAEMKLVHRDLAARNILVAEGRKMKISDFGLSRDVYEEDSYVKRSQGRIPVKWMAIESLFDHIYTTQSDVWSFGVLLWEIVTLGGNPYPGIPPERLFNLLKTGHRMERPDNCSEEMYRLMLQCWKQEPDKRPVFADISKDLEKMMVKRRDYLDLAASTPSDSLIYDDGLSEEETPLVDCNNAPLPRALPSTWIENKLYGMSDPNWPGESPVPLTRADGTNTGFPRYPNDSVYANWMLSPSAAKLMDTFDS

[6] = target: Macrophage-stimulating protein receptor (Homo sapiens, UniProt Q04912); assay: Inhibition of Ron (unknown origin)
[7] = species: Homo sapiens; assay: Selectivity ratio of IC50 for recombinant VEGFR2 (unknown origin) to IC50 for recombinant MET (unknown origin)
Summary of the method: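 In vitro enzyme assays used purified recombinant MET and VEGFR-2 kinase domains, each tested separately. IC50 values are in nM. The ratio divides the VEGFR-2 enzyme IC50 by the MET enzyme IC50.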

[8] = target: T2, Tyrosine-protein kinase receptor UFO (Homo sapiens, UniProt P30530); assay: Inhibition of Axl (unknown origin)
T2 sequence (P30530 whole entry): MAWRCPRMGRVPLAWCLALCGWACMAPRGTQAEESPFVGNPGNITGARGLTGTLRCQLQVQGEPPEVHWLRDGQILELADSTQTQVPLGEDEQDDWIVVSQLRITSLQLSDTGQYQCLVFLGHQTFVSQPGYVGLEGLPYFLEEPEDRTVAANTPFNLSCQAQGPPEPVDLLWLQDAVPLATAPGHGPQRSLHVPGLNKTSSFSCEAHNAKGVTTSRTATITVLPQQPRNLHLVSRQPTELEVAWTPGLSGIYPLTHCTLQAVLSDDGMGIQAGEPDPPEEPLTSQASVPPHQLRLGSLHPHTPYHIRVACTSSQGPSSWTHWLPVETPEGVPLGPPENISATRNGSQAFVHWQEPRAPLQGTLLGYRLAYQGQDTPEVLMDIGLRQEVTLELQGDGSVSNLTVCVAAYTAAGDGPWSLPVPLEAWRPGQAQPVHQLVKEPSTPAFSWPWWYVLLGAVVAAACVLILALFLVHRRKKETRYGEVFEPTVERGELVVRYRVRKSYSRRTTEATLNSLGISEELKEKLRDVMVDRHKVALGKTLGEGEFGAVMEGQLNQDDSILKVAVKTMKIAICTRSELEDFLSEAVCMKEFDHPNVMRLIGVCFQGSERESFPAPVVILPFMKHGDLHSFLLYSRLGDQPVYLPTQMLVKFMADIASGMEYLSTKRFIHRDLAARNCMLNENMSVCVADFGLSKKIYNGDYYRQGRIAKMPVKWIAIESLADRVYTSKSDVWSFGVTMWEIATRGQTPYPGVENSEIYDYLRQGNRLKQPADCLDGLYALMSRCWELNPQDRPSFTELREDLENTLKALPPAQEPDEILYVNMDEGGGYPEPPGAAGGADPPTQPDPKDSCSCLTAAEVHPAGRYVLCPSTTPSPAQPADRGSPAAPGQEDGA

[9] = target: Mast/stem cell growth factor receptor Kit (Homo sapiens, UniProt P10721); assay: Inhibition of c-KIT (unknown origin)
[10] = target: T3, Receptor-type tyrosine-protein kinase FLT3 (Homo sapiens, UniProt P36888); assay: Inhibition of FLT3 (unknown origin)
T3 sequence (P36888 whole entry): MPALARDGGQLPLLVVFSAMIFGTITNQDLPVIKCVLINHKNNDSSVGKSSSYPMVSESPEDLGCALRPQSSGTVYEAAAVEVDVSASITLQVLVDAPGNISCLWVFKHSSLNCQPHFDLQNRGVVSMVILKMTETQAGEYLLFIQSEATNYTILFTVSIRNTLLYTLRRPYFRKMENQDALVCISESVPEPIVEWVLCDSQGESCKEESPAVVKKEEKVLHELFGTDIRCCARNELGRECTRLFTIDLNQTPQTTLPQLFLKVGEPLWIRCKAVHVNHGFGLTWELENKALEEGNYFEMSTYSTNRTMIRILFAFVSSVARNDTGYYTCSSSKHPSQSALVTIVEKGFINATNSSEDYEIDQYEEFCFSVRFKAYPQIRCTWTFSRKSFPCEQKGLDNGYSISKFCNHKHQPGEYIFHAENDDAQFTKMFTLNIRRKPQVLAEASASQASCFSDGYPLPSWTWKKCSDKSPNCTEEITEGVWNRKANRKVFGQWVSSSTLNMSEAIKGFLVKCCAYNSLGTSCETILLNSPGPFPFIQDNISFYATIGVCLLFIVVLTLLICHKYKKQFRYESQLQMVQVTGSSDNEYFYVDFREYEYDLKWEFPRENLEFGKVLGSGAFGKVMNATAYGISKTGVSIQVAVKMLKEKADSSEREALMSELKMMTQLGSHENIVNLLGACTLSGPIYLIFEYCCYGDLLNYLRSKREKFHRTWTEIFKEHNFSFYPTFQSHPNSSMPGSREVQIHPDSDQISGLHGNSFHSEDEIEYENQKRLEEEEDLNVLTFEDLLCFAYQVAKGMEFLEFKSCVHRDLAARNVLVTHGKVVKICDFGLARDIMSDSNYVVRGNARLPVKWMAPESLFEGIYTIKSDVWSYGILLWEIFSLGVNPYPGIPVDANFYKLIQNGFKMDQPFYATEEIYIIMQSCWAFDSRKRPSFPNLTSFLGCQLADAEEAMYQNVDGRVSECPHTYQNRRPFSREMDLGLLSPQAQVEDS

[11] = target: Platelet-derived growth factor receptor beta (Homo sapiens, UniProt P09619); assay: Inhibition of PDGFRbeta (unknown origin)
Platelet-derived growth factor receptor beta, sequence (P09619 whole entry): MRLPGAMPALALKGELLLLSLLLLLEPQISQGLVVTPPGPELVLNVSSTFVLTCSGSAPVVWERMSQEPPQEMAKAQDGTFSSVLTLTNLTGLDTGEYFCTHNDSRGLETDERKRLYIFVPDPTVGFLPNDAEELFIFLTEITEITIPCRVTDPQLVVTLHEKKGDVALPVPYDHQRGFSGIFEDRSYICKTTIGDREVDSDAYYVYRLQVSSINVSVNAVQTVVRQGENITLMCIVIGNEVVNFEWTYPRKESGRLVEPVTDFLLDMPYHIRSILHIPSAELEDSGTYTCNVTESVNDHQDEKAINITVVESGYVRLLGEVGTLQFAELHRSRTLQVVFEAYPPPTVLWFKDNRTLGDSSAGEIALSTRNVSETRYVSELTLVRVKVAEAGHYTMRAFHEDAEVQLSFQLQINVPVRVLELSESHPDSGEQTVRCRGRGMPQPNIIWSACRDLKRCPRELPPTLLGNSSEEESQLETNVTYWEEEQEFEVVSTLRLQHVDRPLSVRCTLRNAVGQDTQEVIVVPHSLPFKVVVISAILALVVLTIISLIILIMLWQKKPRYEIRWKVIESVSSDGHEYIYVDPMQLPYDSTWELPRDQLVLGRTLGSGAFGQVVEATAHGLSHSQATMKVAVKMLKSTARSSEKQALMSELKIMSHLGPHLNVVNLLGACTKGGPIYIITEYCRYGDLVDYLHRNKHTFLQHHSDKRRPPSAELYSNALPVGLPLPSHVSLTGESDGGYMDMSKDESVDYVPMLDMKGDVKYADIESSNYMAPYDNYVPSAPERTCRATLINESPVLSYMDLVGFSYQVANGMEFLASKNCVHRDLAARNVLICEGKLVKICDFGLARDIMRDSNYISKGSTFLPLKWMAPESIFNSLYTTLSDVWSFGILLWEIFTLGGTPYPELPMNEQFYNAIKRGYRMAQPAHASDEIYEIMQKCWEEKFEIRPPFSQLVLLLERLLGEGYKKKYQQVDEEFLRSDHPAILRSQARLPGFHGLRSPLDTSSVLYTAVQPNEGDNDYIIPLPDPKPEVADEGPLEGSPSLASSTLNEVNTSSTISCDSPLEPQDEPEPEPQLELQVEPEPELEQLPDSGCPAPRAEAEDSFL

Vascular endothelial growth factor receptor 2, sequence (P35968 whole entry, the tested form may be a part): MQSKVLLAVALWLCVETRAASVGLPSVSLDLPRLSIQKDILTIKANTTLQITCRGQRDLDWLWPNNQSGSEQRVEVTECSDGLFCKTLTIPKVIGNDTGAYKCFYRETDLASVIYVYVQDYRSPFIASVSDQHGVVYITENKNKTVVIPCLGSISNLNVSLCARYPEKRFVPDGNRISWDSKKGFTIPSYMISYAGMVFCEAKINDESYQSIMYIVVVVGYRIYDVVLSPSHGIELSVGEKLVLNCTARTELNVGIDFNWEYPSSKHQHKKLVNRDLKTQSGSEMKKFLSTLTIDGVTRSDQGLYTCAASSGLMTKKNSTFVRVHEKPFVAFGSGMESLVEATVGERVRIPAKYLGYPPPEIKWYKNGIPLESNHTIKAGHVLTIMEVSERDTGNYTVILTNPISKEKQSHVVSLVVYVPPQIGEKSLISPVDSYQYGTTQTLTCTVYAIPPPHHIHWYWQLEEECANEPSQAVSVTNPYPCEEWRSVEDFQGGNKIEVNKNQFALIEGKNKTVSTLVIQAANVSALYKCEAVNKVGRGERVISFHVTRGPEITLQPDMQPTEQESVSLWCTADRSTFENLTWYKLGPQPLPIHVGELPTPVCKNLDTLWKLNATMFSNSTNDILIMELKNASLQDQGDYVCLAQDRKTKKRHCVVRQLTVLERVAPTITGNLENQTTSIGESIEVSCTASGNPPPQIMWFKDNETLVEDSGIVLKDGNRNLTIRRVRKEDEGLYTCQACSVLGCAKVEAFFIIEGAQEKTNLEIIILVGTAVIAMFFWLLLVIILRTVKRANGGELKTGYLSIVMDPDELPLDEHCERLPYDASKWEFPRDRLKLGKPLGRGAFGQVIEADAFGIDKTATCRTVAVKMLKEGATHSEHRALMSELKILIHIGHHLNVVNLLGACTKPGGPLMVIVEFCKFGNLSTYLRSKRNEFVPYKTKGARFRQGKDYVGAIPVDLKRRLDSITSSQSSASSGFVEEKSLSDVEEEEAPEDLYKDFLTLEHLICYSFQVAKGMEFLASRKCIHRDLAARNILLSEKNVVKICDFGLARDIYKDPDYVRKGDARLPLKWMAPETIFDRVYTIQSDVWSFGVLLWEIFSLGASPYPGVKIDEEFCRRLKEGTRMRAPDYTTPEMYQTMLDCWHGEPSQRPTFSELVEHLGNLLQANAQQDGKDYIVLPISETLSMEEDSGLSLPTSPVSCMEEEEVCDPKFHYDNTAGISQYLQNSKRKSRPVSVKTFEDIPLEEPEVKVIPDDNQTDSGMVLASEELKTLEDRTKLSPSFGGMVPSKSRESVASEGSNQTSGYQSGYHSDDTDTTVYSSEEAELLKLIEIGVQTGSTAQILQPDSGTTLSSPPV

Structure (SMILES): COc1cc2c(Oc3ccc(Nc4nccc5[nH]cc(-c6ccc(F)cc6)c(=O)c45)cc3F)ncnc2cc1OCCCO
IC50 [1]: 68 nM
IC50 [2]: 39.3 nM

Structure (SMILES): COc1cc2c(Oc3ccc(Nc4nccc5[nH]cc(-c6ccc(F)cc6)c(=O)c45)cc3F)ncnc2cc1OCCCN1CCCC1
IC50 [1]: 128 nM
IC50 [2]: 8.3 nM
IC50 [4]: 130 nM

Structure (SMILES): COCCOc1cc2c(Oc3ccc(Nc4nccc5[nH]cc(-c6ccc(F)cc6)c(=O)c45)cc3F)ncnc2cc1OC
IC50 [1]: 97.3 nM
IC50 [2]: 36 nM

Structure (SMILES): COc1cc2ncnc(Oc3ccc(Nc4nccc5[nH]cc(-c6ccc(F)cc6)c(=O)c45)cc3F)c2cc1OCCCN1CCOCC1
IC50 [1]: 121 nM
IC50 [2]: 23.2 nM

Structure (SMILES): COCCOc1cc2ncnc(Oc3ccc(Nc4nccc5[nH]cc(-c6ccc(F)cc6)c(=O)c45)cc3F)c2cc1OC
IC50 [1]: 140 nM
IC50 [2]: 42 nM

Structure (SMILES): COc1cc2ncnc(Oc3ccc(Nc4nccc5[nH]cc(-c6ccc(F)cc6)c(=O)c45)cc3F)c2cc1OC
IC50 [5]: 65.3 nM
half-life [3]: 4.83 h
IC50 [6]: 90.1 nM
Ratio IC50 [7]: 27.6
IC50 [8]: 11 nM
IC50 [1]: 267 nM
IC50 [9]: 45.1 nM
IC50 [4]: 59.4 nM
IC50 [10]: 10.2 nM
IC50 [11]: 1360 nM

Structure (SMILES): COCCn1cc(-c2ccc(F)cc2)c(=O)c2c(Nc3ccc(Oc4ncnc5cc(OC)c(OC)cc45)c(F)c3)nccc21
IC50 [1]: > 3000 nM
IC50 [2]: 164 nM

Structure (SMILES): COCCOc1cc2ncnc(Oc3ccc(Nc4nccc5[nH]cc(-c6ccc(F)cc6)c(=O)c45)cc3F)c2cc1OCCOC
IC50 [1]: 79.2 nM
IC50 [2]: 19.5 nM

Now those with a lower IC50 [1], led by results:

half-life [3]: 4.17 h
IC50 [1]: 52.9 nM
IC50 [2]: 7.9 nM
Structure (SMILES): COc1cc2ncnc(Oc3ccc(Nc4nccc5[nH]cc(-c6ccc(F)cc6)c(=O)c45)cc3F)c2cc1OCC(C)(C)O

IC50 [1]: 33 nM
IC50 [2]: 15.4 nM
Structure (SMILES): COc1cc2c(Oc3ccc(Nc4nccc5[nH]cc(-c6ccc(F)cc6)c(=O)c45)cc3F)ncnc2cc1OCC1CCN(C)CC1

half-life [3]: 3.85 h
IC50 [1]: 21.7 nM
IC50 [2]: 13.9 nM
Structure (SMILES): COc1cc2c(Oc3ccc(Nc4nccc5[nH]cc(-c6ccc(F)cc6)c(=O)c45)cc3F)ncnc2cc1OCCO.Cc1ccc(S(=O)(=O)O)cc1

half-life [3]: 4.68 h
IC50 [1]: 12.3 nM
IC50 [2]: 3.5 nM
Structure (SMILES): COc1cc2ncnc(Oc3ccc(Nc4nccc5[nH]cc(-c6ccc(F)cc6)c(=O)c45)cc3F)c2cc1OCCO.Cc1ccc(S(=O)(=O)O)cc1
